In the library only some 4% were active in any assay of this set; here they are far more common.
Insulin prom inh: TRM-6 insulin promoter activity inhibition; TRM-6 cells (human fetal islet line), insulin promoter-eGFP reporter, imaging; reporter expression induced with tamoxifen; inhibition, % at 2 µM; 0.9% of 130,000 active; AID 1273;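 active = inhibition above the mean plus 3 SD, with well images judged a real hit on visual review, cut at about 60% in these data, passing the limit was not always enough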
Yeast life ext: yeast lifespan extension | S. cerevisiae growth with nicotinamide, OD615; deaD strain in restrictive glucose medium | inhibition of the nicotinamide effect, % at 10 µM | 0.68% of 130,000 active;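 active = inhibition above a set limit, placed 3 SD over the median of all compounds, cut at about 26% in these data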;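 also: 0% = nicotinamide-treated wells and 100% = cells grown without nicotinamide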
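Assay system: engineered S. cerevisiae DeaD replicative-lifespan strain, galactose-grown log-phase cells; medium: restrictive CSMM-D dextrose medium; also added: nicotinamide, 1.5 mM, co-present with compound; schedule: 48 h compound exposure at 30 °C, humidified; detection: absorbance at 615 nm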
Measles CPE: protection of cells from measles virus; protection (pct of control), % at 4 µM; 1.5% of 140,000 active; Measles virus-infected cells, CPE protection, absorbance; AID 841; in the data active = protection mostly above about 24%, no sharp cut-off; inactive = mostly below about 26%
Yeast growth inh: reduces growth of yeast BB579 in restrictive medium; 0.51% of 140,000 active; AID 804; S. cerevisiae BB579 growth, OD615, 48 h; inhibition, % at 10 µM;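 active = inhibition above a set limit, 3 SD over the mean compound inhibition, cut at about 44% in these data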
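Test system: S. cerevisiae DeaD strain BB579 yeast; Medium: restrictive CSMM-D medium; Compound: one dose, 10 µM compound with 0.25% DMSO; Incubation: 4 h cell preincubation, 48 h compound exposure, 30 °C humidified; Signal: OD at 615 nm; Benchmarks: amphotericin B at 10 µg/mL as positive control.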
RAM inhibit: yeast RAM network inhibition; S. cerevisiae dse1pr::URA3 reporter, 5-FOA growth OD615, 2 d; analog-sensitive cbk1-as2 kinase mutant strain; inhibition, % at 50 µM; 1.8% of 190,000 active; AID 868;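 active = inhibition above a set limit, 3 SD over mean compound inhibition, cut at about 8.4% in these data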;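 also: 0% = DMSO-only wells with no growth and 100% = 10 µM 1-NA-PP1 full growth; inhibition rescues growth on 5-FOA so higher OD means more RAM inhibition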
Mdm2 ligase inh: blocks human Mdm2 ubiquitin ligase activity | cell-based MDM2 ubiquitination luciferase reporter, 2 h; 0 = plate control, 100 = twice control, blank-subtracted | signal enhancement, % at 5 µM | 0.11% of 210,000 active;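 active = signal enhancement of 30% or more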;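 also: luminescence tracks abundance of the self-degrading MDM2-luciferase fusion protein; higher signal means inhibition of MDM2 E3 ligase activity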
Target sequence (Q00987 whole entry, looked up, the tested form may be a part): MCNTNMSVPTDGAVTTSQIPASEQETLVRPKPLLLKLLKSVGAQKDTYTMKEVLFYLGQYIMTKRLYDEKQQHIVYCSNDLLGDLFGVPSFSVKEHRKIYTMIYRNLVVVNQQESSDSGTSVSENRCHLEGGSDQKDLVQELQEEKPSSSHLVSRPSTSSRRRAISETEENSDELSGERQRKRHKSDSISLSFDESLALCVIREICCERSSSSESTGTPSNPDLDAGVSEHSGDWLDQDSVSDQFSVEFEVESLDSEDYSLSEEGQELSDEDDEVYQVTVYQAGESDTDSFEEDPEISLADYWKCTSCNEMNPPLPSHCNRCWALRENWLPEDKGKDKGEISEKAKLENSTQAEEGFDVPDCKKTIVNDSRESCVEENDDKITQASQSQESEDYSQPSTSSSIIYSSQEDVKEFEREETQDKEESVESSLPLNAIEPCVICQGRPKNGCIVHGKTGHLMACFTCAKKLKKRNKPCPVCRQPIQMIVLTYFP
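Test system: mammalian cells stably expressing self-ubiquitinating, self-degrading MDM2 E3–luciferase fusion; Amount: 2000 cells in each well; Medium: DMEM; Schedule: 4 h settle plus 2 h compound, 37 °C; Technique: SteadyLite luciferase luminescence after 15 min room-temperature reagent incubation; Benchmarks: plate control and blank wells.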
The depositor's hits bear a star; i = inactive; nt = not tested or not shown.

SMILES	Insulin prom inh	Yeast life ext	Measles CPE	Yeast growth inh	RAM inhibit	Mdm2 ligase inh
CCS(=O)(=O)C1=NN2C(=N)/C(=C\c3ccc(SCc4ccco4)o3)C(=O)N=C2S1	10.5	nt	nt	nt	10.9*	-1.2
CCCCCCCC(=O)OCC(O)CO (stereo not drawn)	19.1	-2.0	91.1*	15.7	0.1	nt
COc1ccc(C(=O)/C=C/Nc2ccc(S(=O)(=O)Nc3nc(C)cc(C)n3)cc2)cc1OC	nt	9.4	15.6	5.8	3.9	-12.8
CC(=O)NC1C(=O)N=C(SCC(=O)NC(C)c2ccccc2)NC1=O (stereo not drawn)	nt	-17.2	11.4	3.6	-0.5	33.6*
Cc1[nH]c2ccc(Cl)cc2c(=O)c1CN1CCCC1	-25.0	nt	nt	nt	0.5	35.5*
Cc1nn(-c2ccccc2)c(N)c1Sc1cccc([N+](=O)[O-])c1	24.1	-7.9	7.8	-24.6	-0.8	-5.5
CCCCOC(=O)c1ccc(NC(=O)COC(=O)CSc2nc(C)cc(C)n2)cc1	-24.0	-6.1	17.2	-32.2	7.5	-13.4
COc1ccc(S(=O)(=O)N[C@@H](C)C(=O)OCC(=O)Nc2cc3oc4ccccc4c3cc2OC)cc1	2.0	-3.4	14.1	-39.5	9.6*	5.6
Cc1ccc(NC(=O)C2(c3cccs3)CCOCC2)cc1C	23.3	2.0	2.7	-13.3	2.8	nt
CCOC(=O)C(C)(C)N(Cc1ccccc1C)S(=O)(=O)c1ccc(Cl)c([N+](=O)[O-])c1	7.1	13.7	16.2	-57.9	9.3*	-3.3
O=C1NC(c2ccc(Cl)c([N+](=O)[O-])c2)Nc2ccccc21 (stereo not drawn)	nt	nt	nt	nt	1.8	2.7
Cc1ccnc(SCC(=O)c2ccc(Br)cc2)c1C#N	61.1*	-0.5	2.5	-32.0	1.2	-5.9
CCCOC(=O)c1c(-c2ccc(C)cc2C)csc1NC(=O)C1C2CCC(O2)C1C(=O)O (stereo not drawn)	-84.6	6.7	10.2	12.0	3.5	-10.1
C=CCn1c(O)c(C2=c3ccccc3=NC2=O)sc1=Nc1ccc(O)cc1	nt	nt	nt	nt	nt	-3.9
COc1cc(C(=O)N2CCC(n3cnc4cc(F)ccc43)CC2)cc(OC)c1OC	nt	1.2	2.3	-45.3	0.2	-12.4
COc1ccc(-n2c(SCC(N)=O)nc3sc4c(c3c2=O)CCC4)cc1	nt	nt	nt	nt	1.4	-3.4
CCOc1ccc(N(CC(=O)NCCC2=CCCCC2)S(=O)(=O)c2ccccc2)cc1	nt	nt	nt	nt	5.5	-8.7
COCCCn1c(SCC(=O)Nc2nnc(C)s2)nnc1-c1ccoc1C	nt	59.6*	7.5	-6.9	1.4	-9.0
Cn1c(=O)c2[nH]c(-c3ccccc3Cl)c(O)c2n(C)c1=O	64.3*	-9.3	2.5	-6.8	-0.4	-16.8
CCOc1cc(C)c(C(C)C)cc1S(=O)(=O)NCc1ccccn1	37.7	58.9*	29.7	-44.5	2.6	-10.4
CC(N)c1ccc(Cl)cc1Cl (stereo not drawn)	nt	0.2	21.8	-16.7	0.3	-13.4
c1ccc(-c2nc3c(ccc4ccccc43)[nH]2)nc1	38.5	nt	12.8	71.7*	-0.4	-9.9
O=C(Nc1ccc2nc(-c3ccccc3)[nH]c2c1)c1cccs1	76.7*	-7.4	0.8	-23.4	2.1	-18.4
CCN1CCN(c2cc(-c3ccccc3)nc3cc(-c4cccc(F)c4)nn23)CC1	66.7	nt	8.2	-66.1	-0.7	-4.8
c1cc2c(cc1C1CCCCC1)c1c3n2CCCNC3CCC1 (stereo not drawn)	-66.7	nt	0.3	68.1*	-0.9	-3.5
SMILES	Insulin prom inh	Yeast life ext	Measles CPE	Yeast growth inh	RAM inhibit	Mdm2 ligase inh
CCOc1ccc(OCCCC(=O)O)cc1	-11.9	-5.4	2.5	-37.0	-0.7	-20.5
CCOC(=O)CN(c1ccccn1)S(=O)(=O)c1ccccc1	17.1	-8.1	35.0*	18.6	0.4	-7.2
Cc1cc(NC(=O)CSc2ccc3nnc(-c4cccnc4)n3n2)no1	nt	-0.1	44.5*	-9.7	2.9	-11.5
CC(=O)Nc1cccc(NC(=O)Nc2cccc(F)c2)c1	nt	nt	nt	nt	2.1	10.7
CCc1c(C)sc(NC(=O)C2CC2c2ccccc2)c1C(N)=O (stereo not drawn)	57.1	-9.5	38.3*	-17.4	5.0	-9.0
N#CCSCC(=O)Nc1ccc(Br)cc1	22.2	-21.7	73.2*	-30.9	0.9	-7.0
O=C(COC(=O)CCC(NC(=O)OCc1ccccc1)C(=O)OCC(=O)Nc1ccccc1)Nc1ccccc1 (stereo not drawn)	nt	-1.1	1.6	-7.9	10.0*	-5.9
COc1ccc(C(=O)C2CCCN(C(=O)c3cccnc3SC)C2)c(C)c1 (stereo not drawn)	nt	nt	nt	nt	-1.6	1.1
COc1ccc(NC(=O)CSc2nnc(-c3ccccc3)n2Cc2ccco2)c(OC)c1	nt	-9.3	8.0	-62.4	0.3	-4.2
CC/C(=C1/C(=O)CC(C)(C)C(C(=O)OC)C1=O)N1CCCC1 (stereo not drawn)	21.7	29.8*	19.2	-21.2	0.8	16.0
Cc1ccc2nc(/C(C#N)=C/c3cn[nH]c3-c3ccc(F)cc3)[nH]c2c1	-2.6	-11.5	2.3	-31.8	10.2*	-12.9
CC(C)CCc1noc(CN2CCN(c3ccc(Cl)cn3)CC2)n1	nt	nt	nt	nt	-1.0	8.2
O=C(Nc1ccc(Cl)cc1)c1csc(Cc2ccccc2)n1	nt	nt	nt	nt	5.3	-10.2
O=C(NN=C1CCCCCCCCCCC1)c1cccc(S(=O)(=O)N2CCOCC2)c1	26.7	-5.6	12.2	-12.1	0.7	-3.5
COc1cccc(COC(=O)c2nn(-c3ccccc3)nc2N)c1	47.4	nt	nt	nt	9.7*	-6.4
Cc1cccc(NC(NC(=O)Cc2ccccc2)C(Cl)(Cl)Cl)c1 (stereo not drawn)	nt	8.2	58.0*	-20.3	2.1	-11.0
CN1C(C(=O)NCc2cccc(Br)c2)CC2Cn3c(nc4cc(Cl)c(Cl)cc43)C21 (stereo not drawn)	nt	nt	nt	nt	nt	1.3
COc1ccccc1N1C(C)=CC(=C(C#N)c2nc3ccccc3s2)C=C1C	nt	6.2	6.2	-24.4	8.5*	-41.7
O=C(CN1CCN(c2ncccn2)CC1)N1CCCC1	nt	nt	nt	nt	-0.1	-2.2
CN1C(=S)SC(C)(C)C1NO (stereo not drawn)	-11.4	0.4	10.7	-69.0	1.2	-18.5
COc1cccc(C(=O)N2CCC(N3CC(C)OC(C)C3)CC2)c1 (stereo not drawn)	-50.0	4.4	8.2	-20.6	0.9	-3.0
CC(C)(CO)NS(=O)(=O)c1ccc2c(c1)oc(=O)c1cc(S(=O)(=O)NC(C)(C)CO)ccc12	-28.2	-12.5	61.3*	-41.5	1.6	2.0
CC(C)OCCCn1c(-c2ccc(Br)cc2)c[nH]c1=S	nt	nt	nt	nt	1.0	-6.3
Cc1ccc(N(Cc2ccc(C(=O)NC3CCCCC3)cc2)S(C)(=O)=O)cc1C	-6.7	-10.2	103.4*	-42.1	5.3	-21.6
O=C1CC(c2ccc(Cl)cc2)CC(=O)C1CS(=O)(=O)c1ccccc1 (stereo not drawn)	-63.6	nt	nt	nt	0.6	-10.9
NC(=S)NN=C1c2cc(S(=O)(=O)N3CCOCC3)ccc2-c2ccc(S(=O)(=O)N3CCOCC3)cc21	nt	4.0	2.7	-16.3	9.9*	-6.0
CC(=O)N/C(=C/c1ccc([N+](=O)[O-])cc1)C(=O)O	nt	nt	nt	nt	-0.5	-6.6

Screens from PubChem.
